MC4R antag cAMP = antagonists of human melanocortin 4 receptor (MC4R); P32245; inhibition, % at 6.5 µM; hit rate 0.48% among 360,000; MC4R-expressing cells, MTII-stimulated cAMP, LANCE TR-FRET;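 active means inhibition above its plate's cutoff, the mean of tested wells on that plate plus 3 SD, cut at about 29% in these data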;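 further: 0% = Melanotan II alone and 100% = Melanotan II plus saturating MCL0020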
Target sequence (P32245 whole entry, looked up): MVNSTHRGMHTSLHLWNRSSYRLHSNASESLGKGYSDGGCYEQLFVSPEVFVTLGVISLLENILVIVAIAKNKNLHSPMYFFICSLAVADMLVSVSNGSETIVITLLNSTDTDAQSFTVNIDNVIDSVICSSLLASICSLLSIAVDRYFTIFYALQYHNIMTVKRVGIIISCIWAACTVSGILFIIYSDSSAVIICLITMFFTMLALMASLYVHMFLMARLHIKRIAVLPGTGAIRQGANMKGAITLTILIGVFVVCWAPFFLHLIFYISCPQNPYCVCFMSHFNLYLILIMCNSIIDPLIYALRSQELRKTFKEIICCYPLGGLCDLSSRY
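Material: U2OS-MC4R stable cell line | Reagent: Melanotan II challenge after compound preincubation | Doses: One concentration, 6.5 µM nominal | Incubation: 30-min compound preincubation, 1-h Melanotan II challenge, 1-h detection, room temperature | Signal: TR-FRET cAMP assay | Replicates: One well per compound, no replicates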
MC4R barr agon = agonists of human melanocortin 4 receptor (MC4R) beta-arrestin; P32245; U2OS MC4R beta-arrestin complementation, luminescence; percent of melanotan II response, DMSO zero; activation, % at 8.9 µM; hit rate 0.98% among 360,000;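 active means activation above a per-plate cutoff, the mean activation of sample wells on that plate plus 3 SD, cut at about 8% in these data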
CHOP UPR activ = apoptotic UPR (CHOP) activation; CHO-CHOP luciferase reporter, luminescence; percent of tunicamycin response over DMSO baseline; activation, % at 10 µM; hit rate 0.34% among 330,000;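 active means at 10 µM dose, activation of 40% or more, normalized to positive control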;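 further: 100% = tunicamycin at 10 µg/mL and 0% = DMSO alone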
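Assay system: CHO-CHOP cells, stable luciferase reporter of PERK-eIF2a-CHOP signalling / Buffer or medium: F12 plus 10% serum / Compound dosing: one dose, 10 µM in 0.5% DMSO / Times: 6 h compound treatment, 37 °C / Technique: luciferase luminescence / Read-out: % reporter activation, DMSO baseline versus tunicamycin full activation / Benchmarks: tunicamycin and DMSO controls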
Bfl-1 A1 inh = inhibitors of the anti-apoptotic protein A1, read as caspase activation; MEF A1-2A-BIM cells, Caspase-Glo 3/7 luminescence, 3 h; percent of clofoctol response, vehicle zero; caspase activation, % (concentration not given with the values); hit rate 0.066% among 330,000;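 active means over half of replicate activation scores above 10%, or exactly half above 10 with the replicate mean above 10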
XBP1 UPR activ = adaptive UPR (XBP1) activation; CHO-XBP1 luciferase reporter, IRE1-XBP1 UPR activation, luminescence; percent of tunicamycin response, DMSO as zero; activation, % at 20 µM; hit rate 0.33% among 330,000; AID 463104;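 active means versus positive control, 20 µM dose yields 30% or more activation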;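 further: 100% = tunicamycin at 10 µg/mL and 0% = DMSO only wells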
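Material – CHO cell line with stable XBP1 luciferase reporter · Buffer or medium – F12 plus 10% FBS · Compound – single point, 20 µM final compound, 1% DMSO · Schedule – 16-18 h cell attachment at 37 °C, then 6 h compound exposure · Signal – Steady-Glo luminescence read · Benchmarks – high control tunicamycin 10 µg/mL final, low control DMSO vehicle only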
MC4R barr ag = human MC4R beta-arrestin agonism confirmation; shares compounds with MC4R barr agon; U2OS MC4R beta-arrestin recruitment, luminescence; scaled DMSO 0%, Melanotan II 100%; activation, % at 8.9 µM; hit rate 31% among 2,400; AID 602192;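 active means mean activation across replicates above the hit cutoff set in the earlier primary screen, cut at about 8% in these data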
MOR DOR agonist = OPRM1-OPRD1 heterodimer agonism counter-screen; hit rate 5.8% among 2,400; activation, % at 9.2 µM; shares compounds with MC4R barr agon; U2OS PathHunter beta-arrestin, beta-gal luminescence; percent of deltorphin B response, DMSO zero; AID 602194;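 active means mean activation across replicates exceeds the hit threshold derived in the earlier primary screen, cut at about 18% in these data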;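 further: 100% = deltorphin B at 0.9 µM final and 0% = DMSO alone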
Active calls of the source: *; nt = no result shown. An excerpt weighted towards active compounds, which were near 2% of everything screened.

SMILES	MC4R antag cAMP	MC4R barr agon	CHOP UPR activ	Bfl-1 A1 inh	XBP1 UPR activ	MC4R barr ag	MOR DOR agonist
COc1ccccc1NC(=O)COC(=O)c1cc2ccccc2cc1O	5.0	16.8*	0.9	-2.8	-0.7	1.2	6.3
O=C(Nc1ccc(Cl)c(Cl)c1)c1ccc(Cl)c(Cl)c1	-3.2	14.4*	5.4	1.0	2.9	8.2	11.7
Cc1ccc(C(=O)c2oc3ccccc3c2NC(=O)c2cc(-c3ccccc3O)n[nH]2)cc1	4.9	5.3	3.0	0.0	18.8	nt	nt
COC(=O)c1c(NC(=O)CN2CCN(Cc3ccc4c(c3)OCO4)CC2)sc(C)c1C	12.7	9.6*	-0.4	-0.2	-1.4	7.7	12.6
Cc1ccccc1OCC(=O)Nc1cccc2nsnc12	2.8	10.8*	2.9	-0.2	-0.2	-0.2	3.2
Cc1sc2nc(SCC(=O)NCc3ccco3)n(CCc3ccccc3)c(=O)c2c1C	4.3	47.8*	16.1	0.5	16.7	0.0	37.6*
COCCCN1C(=O)C(CC(=O)NCC2CCCCC2)CC(C(=O)N2CCOCC2)=C1C (centres undefined)	-4.2	0.3	nt	nt	nt	nt	nt
COc1ccc(C(C)=O)cc1COc1ccc(Cl)cc1Cl	-6.8	11.0*	-0.2	0.3	-1.5	-0.3	2.1
O=C(NC(=S)Nc1ccccc1)c1cncc(C#Cc2ccccc2)c1	-0.5	13.9*	0.4	0.0	0.1	0.4	1.6
O=C(Nc1cc(Cl)ccc1Cl)c1ccc(-c2ccccc2)cc1	-6.8	9.8*	3.6	-0.4	4.5	5.3	8.5
CCCNC(=O)C1(C)CCN(C(=O)Cc2ccc(OC)c(OC)c2)C1 (centres undefined)	12.8	1.0	nt	nt	nt	nt	nt
Cc1nc2c(-c3ccc(F)cc3)c(C)nn2c(C)c1CCC(=O)Nc1ccccc1F	2.1	12.9*	0.3	0.0	-3.2	-1.9	4.3
COc1ccc(S(=O)(=O)NC(=O)C2(C)CCN2C(=O)C2CC2)cc1 (centres undefined)	4.0	-0.2	nt	nt	nt	nt	nt
Cc1c(Cc2ccccc2)sc(NC(=O)c2ccco2)c1C(N)=O	-7.4	9.7*	0.4	-1.0	1.3	-0.2	5.0
O=C(Nc1ccccc1)Nc1cc(OCC(F)(F)F)cc(OCC(F)(F)F)c1	17.2	10.4*	nt	nt	nt	1.9	8.2
CCc1ccc(OCC(=O)Nc2cccc3nsnc23)cc1	1.8	1.1	-0.9	-0.4	-0.3	nt	nt
O=C(NCc1ccccc1)c1cc(C2CCCN(C(=O)C3CCCCC3)C2)on1 (centres undefined)	-1.6	-0.1	nt	nt	nt	nt	nt
Cc1ccc2nc(N3CCN(c4cccc(C)c4C)CC3)c3nnnn3c2c1	2.0	-0.8	0.8	-0.6	-2.9	nt	nt
CCc1nc2c(OCC(=O)c3ccc(F)cc3)cccn2c1N(C)C(=O)c1cccs1	-11.0	2.7	nt	nt	nt	nt	nt
O=C(CSc1nnnn1-c1ccc(F)cc1)Nc1nc2ccccc2s1	4.6	31.1*	0.4	1.7	1.8	0.5	7.7
COc1ccc(C(=O)N/N=C\C(C)=C\c2ccccc2)cc1OC	-2.3	-1.7	2.4	-0.1	0.1	nt	nt
O=C(c1ccc(N2C(=O)CCC2=O)cc1)N1CCCSC1=Nc1ccccc1	-3.1	0.4	nt	nt	nt	nt	nt
c1ccc(N2CCN(Cc3nc4ccccc4[nH]3)CC2)nc1	1.9	-0.3	3.7	0.8	-3.3	nt	nt
O=C(O)c1ccc(CNC(=O)C2CCN(S(=O)(=O)c3cccs3)CC2)cc1	12.4	-0.6	nt	nt	nt	nt	nt
CCOC(=O)c1c(N)sc(C(O)(C(F)(F)F)C(F)(F)F)c1-c1ccc(F)cc1	2.1	11.1*	-3.1	0.2	2.1	4.6	8.3
SMILES	MC4R antag cAMP	MC4R barr agon	CHOP UPR activ	Bfl-1 A1 inh	XBP1 UPR activ	MC4R barr ag	MOR DOR agonist
Cc1cc(C)nc(SCC(=O)Nc2ncc(Cc3cccc(Cl)c3)s2)n1	2.0	16.4*	-0.4	1.5	-2.0	7.9	3.1
Nc1c(C(=O)Nc2cccc(F)c2)nnn1-c1ccc2c(c1)OCCO2	9.3	11.2*	1.0	-8.6	-3.0	1.3	5.9
COc1cccc(CN2CCC2(C)C(=O)Nc2ccc(C)c(O)c2)c1F (centres undefined)	4.6	1.3	nt	nt	nt	nt	nt
CN(C)CCOc1ccc(-c2c(-c3ccsc3)sc3ccccc23)cc1	11.8	13.2*	2.8	2.9	15.4	22.6*	8.7
OC(COC(c1ccc(F)cc1)c1ccc(F)cc1)CN1CCCC(C(F)(F)F)C1 (centres undefined)	20.6	3.8	1.9	0.2	-3.5	nt	nt
CCNC(=O)C1(C)CCCN(Cc2cccc(Oc3ccccc3)c2)C1 (centres undefined)	4.0	-0.5	nt	nt	nt	nt	nt
Cc1c(CCOC(=O)CC23CC4CC(CC(C4)C2)C3)sc[n+]1CC(=O)c1ccccc1	-10.7	1.6	-0.7	-0.4	1.1	nt	nt
O=C(OCC(O)C(O)C(O)C(SCc1ccccc1)SCc1ccccc1)c1ccccc1 (centres undefined)	6.4	17.2*	nt	nt	nt	14.1*	11.2
COc1ccccc1NC(=O)NC(N)=O	8.0	3.3	1.1	-0.7	2.1	nt	nt
COc1ccc(CC(=O)Nc2ccc(N3CCOCC3)cc2)cc1OC	6.0	9.6*	-0.7	-0.1	-0.2	9.6*	10.5
CN1CCN(C2=CC3=CC(=C(C#N)C#N)CCC3CC2)CC1 (centres undefined)	-24.3	14.7*	nt	nt	nt	13.8*	7.5
CCc1nc2ccc(C(=O)Nc3cc(-c4ccccc4)ccc3OC)cn2c1N(C)Cc1nccs1	24.6	0.8	nt	nt	nt	nt	nt
COc1cc(C(O)c2nc(-c3csc4ccccc34)cs2)ccc1F (centres undefined)	8.6	3.1	nt	nt	nt	nt	nt
Cc1ccc(/C=C/C(=O)Nc2cc(C)on2)cc1	4.8	18.7*	3.5	-3.0	3.2	2.5	5.7
COCCCN1CCN(C2Cc3ccccc3Sc3ccc(Cl)cc32)CC1 (centres undefined)	2.9	12.8*	-0.4	0.3	-1.2	1.3	11.4
CCCC(=O)Oc1ccccc1C1SCc2cc(C)c(C)cc2CS1	9.7	15.8*	1.3	-0.1	0.4	4.7	3.8
CCOC(=O)c1c(C)[nH]c(C(=O)OCc2ccc([N+](=O)[O-])cc2)c1C	0.8	16.8*	3.5	-0.2	-0.5	4.2	4.3
CCCCNC(=S)N/N=C1\C(=O)c2cccc3cccc1c23	7.9	-1.2	-2.7	-0.1	1.2	nt	nt
CCc1nc2ccc(C(=O)Nc3cccc(OCC(=O)N(C)C)c3)cn2c1N(C)Cc1cc2ccccc2s1	25.1	2.5	nt	nt	nt	nt	nt
COc1ccc(-c2coc3c(C(=O)NCC4CC4)cccc23)c(C)c1	1.6	2.6	nt	nt	nt	nt	nt
